Experimental data published in article PMC6727982 (ACS chemical neuroscience, 2019).
Read-outs that look alike come from different tables or passages of the source. One block for each molecule: values may come before it.

Assays:
[1] = LogD by shake-flask method with 18F-labeled tracers; type: physicochemical; details: pH 7.4
[2] = target: human GluN1/GluN2B receptors (Homo sapiens, UniProt Q05586+Q13224); type: cell-based; details: for %control at 1 μM, mean (99% CI), GluN2B: 1 μM compound, percent of maximal response to 100 μM glutamate/glycine; for IC50: n = 6−12
Chain of human GluN1/GluN2B receptors (Q13224 27-1484, other chains not shown): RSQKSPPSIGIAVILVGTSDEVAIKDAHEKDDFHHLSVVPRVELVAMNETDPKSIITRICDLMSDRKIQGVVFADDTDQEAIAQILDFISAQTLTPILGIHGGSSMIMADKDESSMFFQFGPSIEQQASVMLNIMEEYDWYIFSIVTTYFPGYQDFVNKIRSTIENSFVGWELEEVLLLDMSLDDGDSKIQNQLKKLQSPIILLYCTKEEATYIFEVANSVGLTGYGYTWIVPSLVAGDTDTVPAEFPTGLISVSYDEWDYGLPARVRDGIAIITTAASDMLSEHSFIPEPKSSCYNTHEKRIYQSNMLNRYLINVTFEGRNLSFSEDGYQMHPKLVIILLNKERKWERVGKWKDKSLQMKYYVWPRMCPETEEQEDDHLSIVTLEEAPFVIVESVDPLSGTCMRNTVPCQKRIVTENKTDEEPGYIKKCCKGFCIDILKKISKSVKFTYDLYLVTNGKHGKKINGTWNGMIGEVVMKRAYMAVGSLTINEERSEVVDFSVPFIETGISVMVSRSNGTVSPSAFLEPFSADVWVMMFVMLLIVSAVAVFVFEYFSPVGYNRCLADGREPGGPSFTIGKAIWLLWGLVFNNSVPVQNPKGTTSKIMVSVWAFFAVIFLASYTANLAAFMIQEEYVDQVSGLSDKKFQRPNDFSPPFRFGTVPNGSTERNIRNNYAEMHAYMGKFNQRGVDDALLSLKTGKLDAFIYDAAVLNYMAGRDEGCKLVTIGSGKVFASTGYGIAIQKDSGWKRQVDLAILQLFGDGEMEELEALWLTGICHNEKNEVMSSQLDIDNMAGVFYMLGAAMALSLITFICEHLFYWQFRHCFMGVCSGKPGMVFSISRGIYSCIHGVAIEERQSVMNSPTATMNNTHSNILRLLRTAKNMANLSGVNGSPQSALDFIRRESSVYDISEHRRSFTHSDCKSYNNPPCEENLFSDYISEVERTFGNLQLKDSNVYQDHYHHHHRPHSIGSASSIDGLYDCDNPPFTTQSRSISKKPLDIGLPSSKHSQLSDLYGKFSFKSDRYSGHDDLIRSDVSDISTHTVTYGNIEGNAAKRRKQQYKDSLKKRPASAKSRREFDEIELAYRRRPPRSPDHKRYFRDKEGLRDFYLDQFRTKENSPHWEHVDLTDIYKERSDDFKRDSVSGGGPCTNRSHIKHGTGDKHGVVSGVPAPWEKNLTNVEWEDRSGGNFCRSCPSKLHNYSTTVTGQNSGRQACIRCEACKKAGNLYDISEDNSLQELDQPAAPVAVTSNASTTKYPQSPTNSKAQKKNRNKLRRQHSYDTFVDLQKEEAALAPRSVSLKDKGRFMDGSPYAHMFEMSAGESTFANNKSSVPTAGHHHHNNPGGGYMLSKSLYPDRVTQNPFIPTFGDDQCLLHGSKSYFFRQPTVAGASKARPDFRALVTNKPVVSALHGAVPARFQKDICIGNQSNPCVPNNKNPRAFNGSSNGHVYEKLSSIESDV

[3] = tested on: GluN1/GluN2A/GluN2A (2A/2A); test: Inhibition of diheteromeric 2A/2A receptors; type: cell-based; details: wild-type 2A/2A, 1 μM compound
How it was run: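 Xenopus laevis stage VI oocytes injected with 5–10 ng receptor cRNA and kept at 15 °C in Barth's medium. Two-electrode voltage clamp run 2–7 days later at room temperature, holding −40 mV, in 90 mM NaCl, 1 KCl, 10 HEPES, 0.5 BaCl2, 0.01 EDTA, pH 7.4. Test compound (20 mM DMSO stock; final DMSO 0.05–0.5%) co-applied with 100 μM glutamate/100 μM glycine. Response given as % of response to agonists alone.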

GluN2B subunit [4] = test: In vitro autoradiography in NHP brain sections; type: binding; details: self-blocking 13 10 μM
How it was run: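 Brain sections (20 μm) preincubated 20 min in 50 mM Tris-HCl pH 7.4 at room temperature, then incubated 60 min at room temperature with 18F-labelled test compound (37 kBq/mL, 1.58 nM). Self-block: 30 min pretreatment with unlabelled test compound (10 μM, 0.1% DMSO, 1% ethanol in buffer), then cold-buffer wash. Washed, dried, exposed to imaging plates overnight. Regional signal (gray value/unit area) expressed as a ratio to forebrain white matter.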

[5] = Radiometabolite analysis in mice; type: in vivo; details: ICR mice, 15 min post injection, n = 2
How it was run: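 Female CD1 (ICR) mice (8 weeks, 23–27 g) received tracer IV via tail vein and were killed at 15 min. Plasma was deproteinized with ice-cold CH3CN, and brain was homogenized in ice-cold CH3CN, with repeated centrifugation at 4 °C. Supernatants were spiked with unlabelled reference and run on C18 radioHPLC (CH3CN/H2O 55/45, 5 mL/min). Fractions were gamma-counted; parent % = parent counts/total counts × 100.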

GluN2B subunit [6] = target: GluN2B subunit (Rattus norvegicus, UniProt P35439+Q00960); test: In vitro autoradiography in rat brain sections; type: binding
Chain of GluN2B subunit (Rattus norvegicus, UniProt P35439+Q00960) (Q00960 27-1482, other chains not shown): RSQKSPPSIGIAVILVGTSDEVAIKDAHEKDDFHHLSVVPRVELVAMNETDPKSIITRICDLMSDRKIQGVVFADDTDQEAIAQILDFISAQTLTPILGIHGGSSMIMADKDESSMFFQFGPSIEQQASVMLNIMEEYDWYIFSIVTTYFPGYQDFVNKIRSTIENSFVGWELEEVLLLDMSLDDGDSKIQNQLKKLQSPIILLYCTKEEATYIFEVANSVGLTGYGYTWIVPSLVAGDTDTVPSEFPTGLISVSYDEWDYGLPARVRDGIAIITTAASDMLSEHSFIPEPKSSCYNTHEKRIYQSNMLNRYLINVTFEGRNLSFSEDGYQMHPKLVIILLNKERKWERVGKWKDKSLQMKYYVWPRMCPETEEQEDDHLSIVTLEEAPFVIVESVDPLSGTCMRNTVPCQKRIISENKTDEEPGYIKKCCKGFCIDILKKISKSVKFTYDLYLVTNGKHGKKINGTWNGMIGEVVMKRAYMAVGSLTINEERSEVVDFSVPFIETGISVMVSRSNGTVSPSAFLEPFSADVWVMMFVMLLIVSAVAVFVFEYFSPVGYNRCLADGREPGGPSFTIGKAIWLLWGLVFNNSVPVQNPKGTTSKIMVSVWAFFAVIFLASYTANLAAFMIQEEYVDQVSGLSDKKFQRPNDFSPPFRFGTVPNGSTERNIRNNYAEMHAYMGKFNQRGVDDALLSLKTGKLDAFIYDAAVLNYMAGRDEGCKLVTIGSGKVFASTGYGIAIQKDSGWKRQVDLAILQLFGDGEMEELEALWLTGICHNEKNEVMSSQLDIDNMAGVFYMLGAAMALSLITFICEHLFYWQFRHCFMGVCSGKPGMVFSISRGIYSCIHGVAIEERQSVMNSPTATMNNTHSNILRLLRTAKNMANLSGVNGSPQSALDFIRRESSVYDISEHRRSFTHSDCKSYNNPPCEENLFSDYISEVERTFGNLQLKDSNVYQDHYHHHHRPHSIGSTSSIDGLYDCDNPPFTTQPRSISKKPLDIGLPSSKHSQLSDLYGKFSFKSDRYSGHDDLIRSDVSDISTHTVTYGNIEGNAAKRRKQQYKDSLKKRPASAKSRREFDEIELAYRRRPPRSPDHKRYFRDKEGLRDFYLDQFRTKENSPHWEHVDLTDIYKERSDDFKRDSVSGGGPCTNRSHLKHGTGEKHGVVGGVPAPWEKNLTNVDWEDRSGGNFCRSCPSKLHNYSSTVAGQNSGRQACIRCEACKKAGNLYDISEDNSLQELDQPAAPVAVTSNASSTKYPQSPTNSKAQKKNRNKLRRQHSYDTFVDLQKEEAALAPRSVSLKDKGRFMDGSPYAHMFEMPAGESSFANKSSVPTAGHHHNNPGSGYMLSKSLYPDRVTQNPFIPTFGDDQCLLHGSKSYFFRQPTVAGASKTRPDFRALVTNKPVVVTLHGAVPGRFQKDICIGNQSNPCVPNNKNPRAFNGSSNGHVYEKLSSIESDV

[7] = Whole body ex vivo biodistribution in mice
How it was run: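 Female CD1 (ICR) mice (8 weeks, 23–27 g) were injected via tail vein with tracer, 740 kBq/100 μL saline containing 5% ethanol. Animals were killed at 2, 10, 30 and 60 min. Organs were removed, weighed and gamma-counted. %ID/g of wet tissue (stomach as %ID/organ) was calculated against diluted aliquots of the injected dose, with decay correction.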

[8] = IC50, mean, 100 μM glutamate/glycine coapplied with increasing concentrations
[9] = pIC50, mean (95% CI), 100 μM glutamate/glycine
[10] = rat, self-blocking 13 10 μM, n = 3
[11] = remained high until 10 min post injection

SMILES: COc1cnc(OCc2cn(-c3ccc(F)c(Br)c3)nn2)nc1 [Compound 11, 2-((1-(3-Bromo-4-fluorophenyl)-1H-1,2,3-triazol-4-yl)methoxy)-5-methoxypyrimidine]
logD [1]: 3.14 ± 0.037
%control at 1 μM, mean (99% CI), GluN2B [2]: 13 (7, 19) %
IC50 [2, 8]: 19 nM
IC50 [2, 9]: 19.1 nM
sensitivity of 2A/2A responses [3]: insensitive

SMILES: COc1cnc(OCc2cn(-c3ccc(Br)c(F)c3)nn2)nc1 [Compound 12, 2-((1-(4-Bromo-3-fluorophenyl)-1H-1,2,3-triazol-4-yl)methoxy)-5-methoxypyrimidine]
IC50 [2, 8]: 339 nM
IC50 [2, 9]: 282 nM

Continued, values first:

logD [1]: 2.89 ± 0.037
%control at 1 μM, mean (99% CI), GluN2B [2]: 17 (11, 23) %
sensitivity of 2A/2A responses [3]: insensitive
SMILES: COc1cnc(OCc2cn(-c3ccc(F)c(C)c3)nn2)nc1 [Compound 13, 2-((1-(4-Fluoro-3-methylphenyl)-1H-1,2,3-triazol-4-yl)methoxy)-5-methoxypyrimidine]

specific binding, caudate nucleus (GluN2B subunit [4]): 79%
specific binding, entorhinal cortex (GluN2B subunit [4]): 89%
specific binding, insular cortex (GluN2B subunit [4]): 82%
specific binding, putamen (GluN2B subunit [4]): 73%
specific binding, thalamus (GluN2B subunit [4]): 53%
specific binding, hippocampus (GluN2B subunit [4]; n = 3): 87%
logD [1]: 2.89
parent fraction in brain [5]: 56.6%
parent fraction in liver [5]: 5.1%
parent fraction in plasma [5]: 11.8%
reduction of uptake by self-blocking (GluN2B subunit [6]; rat brain sections, cold compound 13 10 μM): ~ 90%
specific binding, frontal cortex (GluN2B subunit [6]; [10]): 94%
specific binding, hippocampus (GluN2B subunit [6]; [10]): 94%
specific binding, striatum (GluN2B subunit [6]; [10]): 92%
specific binding, thalamus (GluN2B subunit [6]; [10]): 88%
bone uptake [7]: < 2 %ID/g
initial uptake in heart, lung, kidney, liver, and small intestine ([7]; 2 min postinjection): > 5 % ID/g
uptake in heart, lung, kidney, spleen, pancreas, and muscle ([7]; 60 min postinjection): < 0.6 % ID/g
brain uptake at 2 min (brain2min) ([7]; i.v., 2 min post injection): 3.60 % ID/g
brain uptake at 10 min ([7]; i.v., 10 min post injection): 0.72 %ID/g
brain uptake at 60 min ([7]; i.v., 60 min post injection): 0.018 % ID/g
liver uptake [7, 11]: 20.84 % ID/g
small intestine uptake [7, 11]: 39.15 % ID/g
SMILES: COc1cnc(OCc2cn(-c3ccc([18F])c(C)c3)nn2)nc1 [[^18F]13, 2-((1-(4-[^18F]fluoro-3-methylphenyl)-1H-1,2,3-triazol-4-yl)methoxy)-5-methoxypyrimidine]

IC50 [2, 8]: 89 nM
IC50 [2, 9]: 75.9 nM
SMILES: COc1cnc(OCc2cn(-c3ccc(C)c(F)c3)nn2)nc1 [Compound 14, 2-((1-(3-Fluoro-4-methylphenyl)-1H-1,2,3-triazol-4-yl)methoxy)-5-methoxypyrimidine]
